Assay results reported in article PMC5593424 (Bioorganic & medicinal chemistry letters, 2017).

Experiments:
eIF4A [1] = target: T1, eIF4A (Homo sapiens, UniProt P60842); assay: fluorescence-dequenching eIF4A helicase assay; format: biochemical; conditions: 100 µM compound, relative to DMSO control, eIF4B and ATP
Procedure, shortened: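 RNA unwinding assay: a fluorescently labelled RNA strand is annealed to a template beside a black-hole quencher. Adding eIF4A, eIF4B and ATP releases the strand and dequenches the fluorophore. A large excess of blank template prevents reannealing. Test compounds used at 100 μM.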

eIF4A [2] = target: T1, eIF4A; assay: malachite green eIF4A ATPase assay; format: biochemical; conditions: for inhibition of eIF4A ATPase activity (IC50): 8-point dose-response, 500 nM eIF4A, 250 µM ATP
A549 lung cancer cells = assay: MTT cytotoxicity, A549; format: cell-based; conditions: 8-point dose response
Procedure, shortened: (§1)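 Cells exposed to an 8-point dose-response of test compound; viability read by MTT. Percent survival plotted against compound concentration on semi-log axes, and LD50 taken from that curve.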

[3] = system: MDA-MA-468 breast cancer cells; assay: MTT cytotoxicity, MDA-MA-468; format: cell-based; conditions: MDA-MA-468, MTT, 8-point dose response
Procedure, shortened: as §1

[4] = cited from earlier work
DDX39A = DDX39A (Homo sapiens, UniProt O00148); assay: ATPase dose-response against DDX39A; format: biochemical; conditions: 8-point dose-response
Sequence of DDX39A (O00148 whole entry, species assumed): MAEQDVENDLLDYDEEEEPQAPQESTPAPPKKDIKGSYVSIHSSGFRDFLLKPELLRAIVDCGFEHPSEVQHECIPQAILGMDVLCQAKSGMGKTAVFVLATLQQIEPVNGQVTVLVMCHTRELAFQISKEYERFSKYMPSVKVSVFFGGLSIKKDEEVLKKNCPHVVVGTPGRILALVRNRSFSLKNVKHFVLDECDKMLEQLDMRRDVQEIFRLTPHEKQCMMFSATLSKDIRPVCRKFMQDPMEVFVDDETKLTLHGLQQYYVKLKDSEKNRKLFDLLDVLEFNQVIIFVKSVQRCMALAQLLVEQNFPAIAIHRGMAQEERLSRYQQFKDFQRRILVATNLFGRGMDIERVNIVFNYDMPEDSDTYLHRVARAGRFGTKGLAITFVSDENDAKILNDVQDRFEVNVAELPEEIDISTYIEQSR

NCI-60 panel = conditions: cited from earlier work

T1 sequence (P60842 whole entry): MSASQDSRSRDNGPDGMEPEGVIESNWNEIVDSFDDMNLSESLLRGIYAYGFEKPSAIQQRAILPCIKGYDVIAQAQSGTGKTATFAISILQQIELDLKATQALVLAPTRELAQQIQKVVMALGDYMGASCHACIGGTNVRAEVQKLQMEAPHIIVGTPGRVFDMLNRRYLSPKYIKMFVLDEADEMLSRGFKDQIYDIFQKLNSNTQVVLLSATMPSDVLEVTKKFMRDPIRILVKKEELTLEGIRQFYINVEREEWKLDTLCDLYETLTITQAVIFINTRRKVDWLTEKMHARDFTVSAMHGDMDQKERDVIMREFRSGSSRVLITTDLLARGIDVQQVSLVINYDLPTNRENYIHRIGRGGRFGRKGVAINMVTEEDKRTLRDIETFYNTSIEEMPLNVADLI

Row | Compound | inhibition of eIF4A helicase activity (eIF4A [1]) | Ki (eIF4A [2]) [µM] | inhibition of eIF4A ATPase activity (IC50) (eIF4A [2]) | LD50 (A549 lung cancer cells) [µM] | LD50 [3] [µM] | antibiotic activity [4] | inhibition of DDX39A (DDX39A) | activity against the NCI-60 panel (NCI-60 panel)
1 | C[C@H]1C[C@@]2(O[C@H]3C[C@H]4[C@@H]5CC[C@H]6C[C@H](O)CC[C@]6(C)[C@H]5[C@@H](O)C[C@]4(C)[C@H]3[C@@]2(C)O)OC1(C)C [Compound 3, hippuristanol, reference compound] | near complete inhibition |  |  |  |  |  |  | 
2 | C=C1CC[C@@](C)(c2cc(Br)c(C)cc2O)[C@H]1C [Compound 2, allolaurinterol] | near complete inhibition | 3.86 | single-digit | 41.4 | 31.7 | antibiotic activity |  | 
3 | CC(C)=C[C@@H]1C[C@H](C)c2c(O)cc(C)c3c2C1=C(C)C(=O)C3=O [Compound 1, elisabatin A] |  |  | single-digit | 40.2 | 35.2 |  | modest inhibition | only modest activity
